ATG4B inh: ATG4B protease inhibitors, primary screen, biochemical, fluorescence, uHTS; inhibition, % at 8.33 µM; AID 504462, 2011; ATG4B cleavage of LC3-PLA2, NBD-HPC fluorescence, 1 h; Cysteine protease ATG4B (Homo sapiens), Q9Y4P1; actives 0.51% (n = 340,000); in the data active means inhibition above about 40%
Target sequence (Q9Y4P1 whole entry, looked up): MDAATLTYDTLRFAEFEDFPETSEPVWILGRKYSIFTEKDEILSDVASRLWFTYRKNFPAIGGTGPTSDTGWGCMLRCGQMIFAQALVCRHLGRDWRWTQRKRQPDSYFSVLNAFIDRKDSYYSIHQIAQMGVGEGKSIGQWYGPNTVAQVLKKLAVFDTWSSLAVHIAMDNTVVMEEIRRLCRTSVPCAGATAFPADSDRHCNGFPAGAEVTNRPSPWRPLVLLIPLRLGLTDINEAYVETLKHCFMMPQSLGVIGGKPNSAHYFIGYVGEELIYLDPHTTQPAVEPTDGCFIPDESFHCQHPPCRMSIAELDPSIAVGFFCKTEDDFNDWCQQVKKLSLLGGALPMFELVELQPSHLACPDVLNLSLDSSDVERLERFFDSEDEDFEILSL
MT1-MMP act inh: blockers of MT1-MMP proenzyme processing, primary screen, HT1080 RFP-PRO-GFP cells, GFP/RFP fluorescence; AID 651647, 2012; GFP/RFP ratio change, % at 20 µM; actives 0.061% (n = 360,000); GFP/RFP ratio fluorescence, overnight; percent of plate control window, DMSO zero;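 active means GFP/RFP ratio change of at least 30% with cell ATP level not reduced by more than half and red fluorescence within 50% of control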
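Assay system: HT1080 cells carrying an RFP-PRO-GFP reporter | Dosing: Single dose of 20 µM compound, 1% DMSO final | Incubation: Cells overnight before dosing, compound overnight, 37 °C, 5% CO2 | Evaluation: GFP/RFP fluorescence ratio | Control set: DMSO and RFP-L50D-GFP cell wells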
MPTP block: mitochondrial permeability transition pore inhibitors, primary screen, biochemical, isolated mouse mitochondria, absorbance | Ca2+ swelling absorbance, 30 min | inhibition, % at 10 µM | actives 1.4% (n = 360,000) | AID 602449, 2012;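 active means inhibition of 50% or more, scaled per plate between neutral and stimulator controls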;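 further: 0% = DMSO wells given calcium and 100% = 1 mM EGTA wells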
SKN-1 inh: suppressors of acrylamide-induced Pgst-4::GFP reporter in worms, primary screen, SKN-1 inhibitor project, whole organism, uHTS, GFP/RFP fluorescence ratio, strain VP596 | inhibition, % at 21.8 µM | C. elegans VP596 Pgst-4::GFP/RFP ratio, 24 h | actives 0.49% (n = 360,000) | AID 624304, 2012;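 active means interference check ratio from 0.5 to 1.5 plus GFP to RFP signal ratio inhibition reaching or exceeding a fixed threshold, cut at about 30% in these data, passing the limit was not always enough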
ATG4B confirm: ATG4B protease inhibitors, retest, confirmation, biochemical, fluorescence, single concentration | shares compounds with ATG4B inh | ATG4B protease fluorescent substrate cleavage assay | inhibition, % at 8.33 µM | actives 92% (n = 320) | AID 504757, 2011; in the data active means inhibition above about 39%
PLA2 ctr: PLA2 enzyme inhibition, counter-screen for ATG4B inhibitor project, biochemical, single concentration, uHTS hits. shares compounds with ATG4B inh. AID 588402, 2011. inhibition, % at 8.33 µM. actives 66% (n = 1,600). purified PLA2, NBD-C6-HPC fluorescence, 45 min; in the data active means inhibition above about 50%
Target sequence (P04054 whole entry, looked up): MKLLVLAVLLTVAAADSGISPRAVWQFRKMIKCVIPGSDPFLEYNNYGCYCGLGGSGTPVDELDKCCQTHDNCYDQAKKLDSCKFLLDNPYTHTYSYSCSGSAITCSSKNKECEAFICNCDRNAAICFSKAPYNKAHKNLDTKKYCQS
* hit, by the source's call; / = not tested or not shown. The list is not random: actives were taken first. Their share in the collection is about 2.3%.

SMILES	ATG4B inh	MT1-MMP act inh	MPTP block	SKN-1 inh	PLA2 ctr	others
CC(C)NC(=O)C1(C)CCN1C(=O)c1ccccc1Oc1ccccc1 (stereo not drawn)	/	1.9	-1.3	6.9	/
Cc1c(C(=O)O)cccc1-c1ccc(/C=N/Nc2ccc(Br)cc2)o1	48.1*	2.3	7.5	4.9	25.3
O=S(=O)(NCCN1CCOCC1)c1ccc2ccccc2c1	-4.9	6.6	-0.9	6.9	/
O=c1c2ccccc2nc(-c2ccoc2)n1CCc1ccccc1	41.6*	14.1	-0.2	32.9	36.2	ATG4B confirm=65.0*
COc1ccc2cc3cc(C(=O)N4CC(C)CC(C)C4)oc3nc2c1 (stereo not drawn)	49.2*	2.7	0.6	-5.7	54.1*
CCn1cc2nc(SCC(=O)Nc3ccccc3F)n(Cc3ccccc3)c(=O)c2n1	-13.5	2.5	-1.9	8.3	/
Cc1cc(C)n(CCc2nc(-c3cccs3)cs2)n1	-0.8	2.1	1.4	1.5	/
O=C(Nc1nc(-c2ccc(S(=O)(=O)N3CCCCCC3)cc2)cs1)c1cccs1	-16.6	/	3.8	0.6	/
O=S(=O)(Nc1ccccc1Cl)c1ccc(NS(=O)(=O)c2cccs2)cc1	-1.5	-0.3	-3.0	-9.6	/
Cc1ccc(-n2cccc2/C=C2\C(=N)N3N=C(c4ccco4)SC3=NC2=O)cc1	78.1*	-6.4	34.5	4.5	62.0*
O=C(Nc1nc(-c2ccco2)c(-c2ccco2)s1)c1c(F)cccc1Cl	63.8*	-6.1	0.9	5.2	78.8*
O=c1nc(/C=C/c2ccccc2C(F)(F)F)cc(C(F)(F)F)[nH]1	44.7*	0.5	-0.4	7.6	59.4*
CC(C)(C)[C@H]1COC(=O)CCC/C=C/C[C@H](CC(=O)NCCO)C(=O)N1	-9.2	2.9	0.3	18.6	/
Cn1cccc1C(=O)NC(=O)COC(=O)CC12CC3CC(CC(Br)(C3)C1)C2	61.4*	-2.8	-1.7	0.7	72.9*
O=C1OCC2=C1C(c1ccccc1)CC(=O)N2c1ccc(F)cc1 (stereo not drawn)	-27.5	2.1	-3.6	3.7	/
O=C(O)c1ccccc1-c1ccccc1C(=O)Nc1ccc2c(c1)oc(=O)c1ccccc12	/	0.5	2.3	36.2*	/
O=C(OCCOc1ccc(Br)cc1)c1ccc(Cl)c(S(=O)(=O)N2CCOCC2)c1	-6.4	9.7	-1.2	-0.3	/
Fc1ccc(Nc2cccc3nccnc23)cc1	5.6	1.8	0.9	45.2*	/
Cc1cc(N/N=C/c2ccc(Cl)cc2Cl)nc(NCc2ccccc2)n1	85.5*	-16.8	15.0	13.6	87.5*
CCCCC1=CC2=CC(=O)C(C)(OC(=O)CCc3ccccc3)C(=O)C2=CO1 (stereo not drawn)	41.6*	-3.1	3.4	23.7	68.9*
O=C(NC(c1ccccc1)C(Cl)Cl)c1ccccc1 (stereo not drawn)	5.3	1.5	2.9	5.2	/
CCN(C(=S)Nc1cccc2ccccc12)c1ccccc1	/	/	1.9	2.3	/
CCn1nnc(NC(=O)C(c2ccccc2)c2ccccc2)n1	4.1	-2.5	-2.8	2.7	/
COc1ccc(N(CC(=O)N2CCOCC2)S(C)(=O)=O)cc1	7.2	3.3	-1.1	7.6	/
Cc1cc(C)c(NC(=O)CNC(=O)COC(=O)C2CCN(c3ccc(C(F)(F)F)cn3)CC2)c(C)c1	0.9	-5.1	0.8	0.4	/
SMILES	ATG4B inh	MT1-MMP act inh	MPTP block	SKN-1 inh	PLA2 ctr	others
O=C(Nc1nc(-c2ccccc2)cs1)c1cccc([N+](=O)[O-])c1C(=O)O	54.6*	-1.8	-0.3	10.8	64.9*
Cc1cc(C)nc(Sc2ccc(C=O)cc2[N+](=O)[O-])n1	-1.5	-1.8	-3.8	0.1	/
CC(C)CN(C(=O)COc1ccc(Br)cc1C=O)C1CCS(=O)(=O)C1 (stereo not drawn)	44.6*	-12.9	-1.7	11.0	53.1*
Cn1cccc1C(=O)NC(=O)COC(=O)CC12CC3CC(CC(C3)C1)C2	62.1*	1.4	4.3	1.6	53.9*
Fc1ccccc1-c1nc(-c2ccc(Cl)cc2)no1	7.0	-8.3	-2.0	36.0*	/
O=C(O)c1ccccc1C(=O)Nc1ccc(Oc2cccc3ccccc23)cc1	28.7	-4.6	-3.4	11.2	/
COc1ccc(C2CC(O)(c3ccccc3)Oc3c(C)ccc(C)c32)cc1 (stereo not drawn)	56.5*	-3.6	1.8	-5.9	65.0*
CCOc1cc(/C=C2\SC(=O)N(CC(=O)Nc3ccccc3F)C2=O)cc([N+](=O)[O-])c1O	42.5*	13.1	1.5	4.1	2.6	ATG4B confirm=58.8*
COc1cccc(CNC(=O)c2ccc(NC(=O)C3=CSCCO3)cc2)c1	-0.6	8.7	0.9	-18.2	/
CCN(Cc1ccccc1)C(=O)C1CCN(c2ncnc3c2nc2n3CCCCC2)CC1	45.2*	-0.6	-0.4	-10.0	52.7*
CCc1cccc(C)c1NC(=O)CCCSc1nc2ccccc2s1	64.8*	-0.3	4.7	7.4	57.4*
CCC(C(=O)NC1CCCC1)n1c(-c2ccnc3ccccc23)nc2ccccc21 (stereo not drawn)	/	-11.0	4.0	-12.0	/
CCn1nnc2cc(C(=O)O)ccc21	1.0	7.8	0.8	24.6	/
COc1ccc(NC(=O)CN2C(=O)NC(C)(C3CC3)C2=O)c(OC)c1 (stereo not drawn)	-4.3	-1.1	0.2	2.5	/
Cc1cccc2nc(-c3ccccc3)nc(N3CCC(O)(c4ccc(Cl)cc4)CC3)c12	41.5*	-8.2	-2.0	-10.7	22.5
COc1ccc(CN2C(=O)c3ccccc3C(/C=N\OCc3ccc(F)cc3)C2=O)cc1 (stereo not drawn)	60.2*	-2.8	-0.9	8.2	75.0*
Oc1ccccc1C=NNC(=S)NC1CC2C=CC1C2 (stereo not drawn)	/	4.2	27.0	9.3	/
CC(=O)Nc1nc(C2COc3ccccc3O2)cs1 (stereo not drawn)	1.8	0.2	-0.2	8.7	/
COC(=O)C(C)N(C(=O)c1ccc(C(=O)c2ccccc2)cc1)c1c(C)cccc1C (stereo not drawn)	56.7*	-16.1	-1.7	12.8	46.9	ATG4B confirm=58.2*
COC(=O)C1=C(C)Nc2nc(SCc3ccccc3)[nH]c(=O)c2C1c1cccs1 (stereo not drawn)	52.9*	0.0	0.2	-0.9	49.2
CCC(=O)Nc1ccc(C(=O)NNC(=O)c2ccc([N+](=O)[O-])cc2)cc1	5.6	-2.5	0.3	-4.2	/
O=Cc1cc(N=Nc2ccccc2Cl)ccc1O	56.4*	9.5	48.3	4.7	77.5*

Source: PubChem BioAssay
